In ChEMBL document CHEMBL4368872, “Synthesis and anticonvulsant activity of phenoxyacetyl derivatives of amines, including aminoalkanols and amino acids” (Medchemcomm, 2018):
Activity calls are given as the source filed them. The rule behind the calls is not given here.

How the values were obtained:
[1] = system: Mus musculus; assay: Anticonvulsant activity in CF-1 mouse model of subcutaneous pentylenetetrazole-induced seizure assessed as reduction in convulsions at 30 mg/kg, ip measured at 0.5 hrs post dose; assay type: functional, organism-based
Procedure, shortened: (§1)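 Mice dosed i.p., then given pentylenetetrazole 85 mg/kg in 0.9% NaCl s.c. into the posterior midline of the neck. Seizures watched for at least 30 min. Scored as protected / tested at 0.5 and 4 h.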

[2] = system: Salmonella typhimurium; assay: Antimutagenic activity against Salmonella typhimurium TA100 assessed as inhibition of NaN3-induced mutation at 500 ug/plate preincubated for 30 mins followed by top agar addition and measured after 48 hrs in presence of liver S9 fraction by Ames test relative to control; assay type: organism-based; conditions: salmonella enterica subsp. enterica serovar typhimurium, s9, 48 h
[3] = Neurotoxicity in Sprague-Dawley rat at 30 mg/kg, po measured after 4 hrs by rotarod test; assay type: toxicity, organism-based; conditions: in vivo
Procedure, shortened: (§2)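 Rat neurotoxicity after i.p. or p.o. dosing was scored as animals impaired / animals tested at each time point. For p.o. dosing, TD50 was obtained by probit analysis.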

[4] = system: Rattus norvegicus; assay: Anticonvulsant activity in Sprague-Dawley rat model of maximal electroshock-induced seizure assessed as suppression of tonic hind limb extension at 30 mg/kg, po measured at 0.5 hrs post dose; assay type: functional, organism-based
Procedure, shortened: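 Rats given 30 mg/kg p.o. and tested by maximal electroshock at 150 mA. Scored as number protected / number tested (4 per group) at 0.25, 0.5, 1, 2 and 4 h after dosing.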

[5] = Mutagenicity in Salmonella typhimurium TA100 assessed as mutagenicity index at 50 to 500 ug/plate preincubated for 30 mins followed by top agar addition and measured after 48 hrs in presence of liver S9 fraction by Ames test; assay type: toxicity, subcellular; conditions: salmonella enterica subsp. enterica serovar typhimurium, s9, 48 h
Procedure, shortened: (§3)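 Ames plate incorporation in S. typhimurium TA100 or TA1535, with or without S9. Overnight culture, compound in DMSO (50–500 µg per plate) and buffer or S9 mix preincubated 30 min at 37 °C, then top agar on glucose minimal agar. Incubated 48 h at 37 °C, revertants counted in triplicate. Vehicle negative control; NaN3 (−S9) and 2AA (+S9) positive controls. MI = revertants with compound / negative-control revertants; MI ≥ 2 with dose-response counts as positive.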

[6] = Mutagenicity in Salmonella typhimurium TA1535 assessed as mutagenicity index at 50 to 500 ug/plate preincubated for 30 mins followed by top agar addition and measured after 48 hrs in absence of liver S9 fraction by Ames test; assay type: toxicity; conditions: salmonella enterica subsp. enterica serovar typhimurium, s9, 48 h; procedure, shortened: as §3
[7] = Mutagenicity in Salmonella typhimurium TA100 assessed as mutagenicity index at 50 to 500 ug/plate preincubated for 30 mins followed by top agar addition and measured after 48 hrs in absence of liver S9 fraction by Ames test; assay type: toxicity; conditions: salmonella enterica subsp. enterica serovar typhimurium, s9, 48 h; procedure, shortened: as §3
[8] = system: Mus musculus; assay: Anticonvulsant activity in CF-1 mouse model of maximal electroshock-induced seizure assessed as suppression of tonic hind limb extension at 300 mg/kg, ip measured at 0.5 hrs post dose; assay type: functional, organism-based
Procedure, shortened: (§4)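 Mice dosed i.p. and given maximal electroshock at 50 mA. Read-out is protection, reported as number protected / number tested at 0.25, 0.5, 1 and 4 h after dosing.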

[9] = Neurotoxicity in CF-1 mouse at 100 mg/kg, ip measured after 1 hr by rotarod test; assay type: toxicity, organism-based; conditions: in vivo
Procedure, shortened: (§5)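 Mice dosed i.p. were placed on a 1 in. knurled rod turning at 6 rpm. Toxicity was scored as failure to keep balance for at least 1 min, i.e. falling off three or more times. Results are reported as animals showing toxicity / animals tested at each time point.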

[10] = Neurotoxicity in Sprague-Dawley rat at 30 mg/kg, po measured after 1 hr by rotarod test; assay type: toxicity, organism-based; conditions: in vivo; procedure, shortened: as §2
[11] = system: Mus musculus; assay: Anticonvulsant activity in CF-1 mouse model of subcutaneous pentylenetetrazole-induced seizure assessed as reduction in convulsions at 300 mg/kg, ip measured at 0.5 hrs post dose; assay type: functional, organism-based; procedure, shortened: as §1
[12] = Neurotoxicity in CF-1 mouse at 30 mg/kg, ip measured after 4 hrs by rotarod test; assay type: toxicity, organism-based; conditions: in vivo; procedure, shortened: as §5
[13] = system: Salmonella typhimurium; assay: Antimutagenic activity against Salmonella typhimurium TA100 assessed as inhibition of NaN3-induced mutation at 250 ug/plate preincubated for 30 mins followed by top agar addition and measured after 48 hrs in presence of liver S9 fraction by Ames test relative to control; assay type: organism-based; conditions: salmonella enterica subsp. enterica serovar typhimurium, s9, 48 h
[14] = system: Mus musculus; assay: Anticonvulsant activity in CF-1 mouse model of subcutaneous pentylenetetrazole-induced seizure assessed as reduction in convulsions at 100 mg/kg, ip measured at 0.5 hrs post dose; assay type: functional, organism-based; procedure, shortened: as §1
[15] = system: Mus musculus; assay: Anticonvulsant activity in CF-1 mouse model of maximal electroshock-induced seizure assessed as suppression of tonic hind limb extension at 100 mg/kg, ip measured at 0.5 hrs post dose; assay type: functional, organism-based; procedure, shortened: as §4
[16] = system: Salmonella typhimurium; assay: Antimutagenic activity against Salmonella typhimurium TA100 assessed as inhibition of NaN3-induced mutation at 50 ug/plate preincubated for 30 mins followed by top agar addition and measured after 48 hrs in presence of liver S9 fraction by Ames test relative to control; assay type: organism-based; conditions: salmonella enterica subsp. enterica serovar typhimurium, s9, 48 h
[17] = Neurotoxicity in CF-1 mouse at 100 mg/kg, ip measured after 4 hrs by rotarod test; assay type: toxicity, organism-based; conditions: in vivo; procedure, shortened: as §5
[18] = Retention time of the compound in rat liver microsomes by LC-MS/MS analysis; assay type: ADME, Microsome
[19] = system: Mus musculus; assay: Anticonvulsant activity in CF-1 mouse model of maximal electroshock-induced seizure assessed as suppression of tonic hind limb extension at 100 mg/kg, ip measured at 4 hrs post dose; assay type: functional, organism-based; procedure, shortened: as §4
[20] = system: Mus musculus; assay: Anticonvulsant activity in CF-1 mouse model of maximal electroshock-induced seizure assessed as suppression of tonic hind limb extension at 300 mg/kg, ip measured at 4 hrs post dose; assay type: functional, organism-based; procedure, shortened: as §4
[21] = system: Salmonella typhimurium; assay: Antimutagenic activity against Salmonella typhimurium TA1535 assessed as inhibition of NaN3-induced mutation at 250 ug/plate preincubated for 30 mins followed by top agar addition and measured after 48 hrs in presence of liver S9 fraction by Ames test relative to control; assay type: organism-based; conditions: salmonella enterica subsp. enterica serovar typhimurium, s9, 48 h
[22] = system: Mus musculus; assay: Anticonvulsant activity in CF-1 mouse model of subcutaneous pentylenetetrazole-induced seizure assessed as reduction in convulsions at 300 mg/kg, ip measured at 4 hrs post dose; assay type: functional, organism-based; procedure, shortened: as §1
[23] = system: Salmonella typhimurium; assay: Antimutagenic activity against Salmonella typhimurium TA1535 assessed as inhibition of NaN3-induced mutation at 100 ug/plate preincubated for 30 mins followed by top agar addition and measured after 48 hrs in presence of liver S9 fraction by Ames test relative to control; assay type: organism-based; conditions: salmonella enterica subsp. enterica serovar typhimurium, s9, 48 h
[24] = Neurotoxicity in Sprague-Dawley rat at 30 mg/kg, po measured after 2 hrs by rotarod test; assay type: toxicity, organism-based; conditions: in vivo; procedure, shortened: as §2
[25] = Neurotoxicity in CF-1 mouse at 30 mg/kg, ip measured after 0.5 hrs by rotarod test; assay type: toxicity, organism-based; conditions: in vivo; procedure, shortened: as §5
[26] = system: Mus musculus; assay: Anticonvulsant activity in CF-1 mouse model of maximal electroshock-induced seizure assessed as suppression of tonic hind limb extension at 30 mg/kg, ip measured at 4 hrs post dose; assay type: functional, organism-based; procedure, shortened: as §4
[27] = Neurotoxicity in Sprague-Dawley rat at 100 mg/kg, ip measured after 0.5 hrs by rotarod test; assay type: toxicity, organism-based; conditions: in vivo; procedure, shortened: as §2
[28] = system: Salmonella typhimurium; assay: Antimutagenic activity against Salmonella typhimurium TA1535 assessed as inhibition of NaN3-induced mutation at 500 ug/plate preincubated for 30 mins followed by top agar addition and measured after 48 hrs in presence of liver S9 fraction by Ames test relative to control; assay type: organism-based; conditions: salmonella enterica subsp. enterica serovar typhimurium, s9, 48 h
[29] = system: Mus musculus; assay: Anticonvulsant activity in CF-1 mouse model of maximal electroshock-induced seizure assessed as suppression of tonic hind limb extension at 100 mg/kg, ip measured at 1 hr post dose; assay type: functional, organism-based; procedure, shortened: as §4

Compound | Activity [1] | inhibition (INH) [2] | Activity [3] | Activity [4] | Activity index [5] | Activity index [6] | Activity index [7] | Activity [8] | Activity [9] | Activity [10] | Activity [11] | Activity [12] | inhibition (INH) [13] | Activity [14] | Activity [15] | inhibition (INH) [16] | Activity [17] | Retention_time [18] | Activity [19] | Activity [20] | other results
Cc1cccc(C)c1OCC(=O)N[C@H](C)CO | inactive | 40% | Non-Toxic | Active | 0.7 to 1.7 | 0.7 to 1.7 | 0.7 to 1.7 | Active | Non-Toxic | Non-Toxic | inactive | Non-Toxic | 38% | inactive | inactive | 57% | Non-Toxic | 4.73 min | inactive | inactive | inhibition (INH) [21]: 47%; Activity [22]: inactive; inhibition (INH) [23]: 43%; Activity [24]: Non-Toxic; Activity [25]: Non-Toxic; Activity [26]: inactive; Activity [27]: Non-Toxic; inhibition (INH) [28]: 31%; Activity [29]: inactive
CCC(O)CNC(=O)COc1c(C)cccc1C (stereo not drawn) | inactive | 47% | Non-Toxic | Active | 0.7 to 1.7 | 0.7 to 1.7 | 0.7 to 1.7 | Active | Non-Toxic | Non-Toxic | inactive | Non-Toxic | 11% | inactive | inactive | 21% | Non-Toxic | 5.15 min | inactive | inactive | inhibition (INH) [21]: 56%; Activity [22]: inactive; inhibition (INH) [23]: 51%; Activity [24]: Non-Toxic; Activity [25]: Non-Toxic; Activity [26]: inactive; Activity [27]: Toxic; inhibition (INH) [28]: 27%; Activity [29]: inactive
